Test results published in ChEMBL document CHEMBL4477274, “Discovery of Novel Dot1L Inhibitors through a Structure-Based Fragmentation Approach” (ACS Med Chem Lett, 2016).
Blank lines part the entries; values can stand above or below the compound they belong to.

Experiments:
[1] = Tmax in Sprague-Dawley rat at 15 mg/kg, po administered via gastric intubation by LC-MS/MS analysis; type: ADME, organism-based; conditions: in vivo
Method in brief: (§1)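 Oral dosing was given to male Sprague Dawley rats as a suspension at 15 mg/kg. Total blood concentrations were sampled over time to give Cmax, Tmax and AUC0-inf. Oral bioavailability was calculated at this dose.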

[2] = target: T1, Histone-lysine N-methyltransferase, H3 lysine-79 specific (Homo sapiens, UniProt Q8TEK3); test: Inhibition of DOT1L in human HeLa cells assessed as reduction in H3K79me2 level after 72 hrs by ELISA; type: cell-based
[3] = Volume of distribution in Sprague-Dawley rat at 1 mg/kg, iv administered as bolus dose measured up to 48 hrs by LC-MS/MS analysis; type: ADME, organism-based; conditions: in vivo
Method in brief: (§2)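 Male Sprague Dawley rats received a single intravenous bolus at 1 mg/kg. Total blood concentrations were followed over time. Clearance, volume of distribution, half-life and AUC0-inf were derived from the blood profile.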

[4] = Clearance in Sprague-Dawley rat at 1 mg/kg, iv administered as bolus dose measured up to 48 hrs by LC-MS/MS analysis; type: ADME, organism-based; conditions: in vivo; method in brief: as §2
[5] = AUC (0 to infinity) in Sprague-Dawley rat at 15 mg/kg, po administered via gastric intubation by LC-MS/MS analysis; type: ADME, organism-based; set-up: dose 15 mg/kg, route oral, time infinity; conditions: in vivo; method in brief: as §1
[6] = test system: MV4-11; test: Antiproliferative activity against human MV4-11 cells harboring MLL-AF4 treated for 6 hrs measured after 8 days by Celltiter-Glo reagent based assay; type: functional, cell-based
[7] = target: T1, Histone-lysine N-methyltransferase, H3 lysine-79 specific; test: Inhibition of DOT1L (2 to 416 residues) (unknown origin) using biotinylated nucleosomes as substrate preincubated for 30 mins followed by substrate addition in presence of [3H-Me]SAM by scintillation proximity assay
[8] = Drug level in Sprague-Dawley rat blood at 15 mg/kg, po administered via gastric intubation up to 24 hrs by LC-MS/MS analysis; type: ADME, organism-based; conditions: in vivo; method in brief: as §1
[9] = Oral bioavailability in Sprague-Dawley rat at 15 mg/kg administered via gastric intubation measured up to 48 hrs by LC-MS/MS analysis; type: ADME, organism-based; conditions: in vivo; method in brief: as §1
[10] = Permeability of compound by HDM-PAMPA assay; type: ADME
[11] = Half life in Sprague-Dawley rat at 1 mg/kg, iv administered as bolus dose by LC-MS/MS analysis; type: ADME, organism-based; conditions: in vivo; method in brief: as §2
[12] = AUC (0 to infinity) in Sprague-Dawley rat at 1 mg/kg, iv administered as bolus dose by LC-MS/MS analysis; type: ADME, organism-based; set-up: dose 1 mg/kg, route intravenous, time infinity; conditions: in vivo; method in brief: as §2
[13] = target: T1, Histone-lysine N-methyltransferase, H3 lysine-79 specific; test: Inhibition of DOT1L in human MOLM13 cells assessed as suppression of HoxA9 gene after 72 hrs by luciferase reporter gene assay; type: cell-based
[14] = Cmax in Sprague-Dawley rat at 15 mg/kg, po administered via gastric intubation measured up to 48 hrs by LC-MS/MS analysis; type: ADME, organism-based; set-up: dose 15 mg/kg, route oral; conditions: in vivo; method in brief: as §1

T1 sequence (Q8TEK3 whole entry): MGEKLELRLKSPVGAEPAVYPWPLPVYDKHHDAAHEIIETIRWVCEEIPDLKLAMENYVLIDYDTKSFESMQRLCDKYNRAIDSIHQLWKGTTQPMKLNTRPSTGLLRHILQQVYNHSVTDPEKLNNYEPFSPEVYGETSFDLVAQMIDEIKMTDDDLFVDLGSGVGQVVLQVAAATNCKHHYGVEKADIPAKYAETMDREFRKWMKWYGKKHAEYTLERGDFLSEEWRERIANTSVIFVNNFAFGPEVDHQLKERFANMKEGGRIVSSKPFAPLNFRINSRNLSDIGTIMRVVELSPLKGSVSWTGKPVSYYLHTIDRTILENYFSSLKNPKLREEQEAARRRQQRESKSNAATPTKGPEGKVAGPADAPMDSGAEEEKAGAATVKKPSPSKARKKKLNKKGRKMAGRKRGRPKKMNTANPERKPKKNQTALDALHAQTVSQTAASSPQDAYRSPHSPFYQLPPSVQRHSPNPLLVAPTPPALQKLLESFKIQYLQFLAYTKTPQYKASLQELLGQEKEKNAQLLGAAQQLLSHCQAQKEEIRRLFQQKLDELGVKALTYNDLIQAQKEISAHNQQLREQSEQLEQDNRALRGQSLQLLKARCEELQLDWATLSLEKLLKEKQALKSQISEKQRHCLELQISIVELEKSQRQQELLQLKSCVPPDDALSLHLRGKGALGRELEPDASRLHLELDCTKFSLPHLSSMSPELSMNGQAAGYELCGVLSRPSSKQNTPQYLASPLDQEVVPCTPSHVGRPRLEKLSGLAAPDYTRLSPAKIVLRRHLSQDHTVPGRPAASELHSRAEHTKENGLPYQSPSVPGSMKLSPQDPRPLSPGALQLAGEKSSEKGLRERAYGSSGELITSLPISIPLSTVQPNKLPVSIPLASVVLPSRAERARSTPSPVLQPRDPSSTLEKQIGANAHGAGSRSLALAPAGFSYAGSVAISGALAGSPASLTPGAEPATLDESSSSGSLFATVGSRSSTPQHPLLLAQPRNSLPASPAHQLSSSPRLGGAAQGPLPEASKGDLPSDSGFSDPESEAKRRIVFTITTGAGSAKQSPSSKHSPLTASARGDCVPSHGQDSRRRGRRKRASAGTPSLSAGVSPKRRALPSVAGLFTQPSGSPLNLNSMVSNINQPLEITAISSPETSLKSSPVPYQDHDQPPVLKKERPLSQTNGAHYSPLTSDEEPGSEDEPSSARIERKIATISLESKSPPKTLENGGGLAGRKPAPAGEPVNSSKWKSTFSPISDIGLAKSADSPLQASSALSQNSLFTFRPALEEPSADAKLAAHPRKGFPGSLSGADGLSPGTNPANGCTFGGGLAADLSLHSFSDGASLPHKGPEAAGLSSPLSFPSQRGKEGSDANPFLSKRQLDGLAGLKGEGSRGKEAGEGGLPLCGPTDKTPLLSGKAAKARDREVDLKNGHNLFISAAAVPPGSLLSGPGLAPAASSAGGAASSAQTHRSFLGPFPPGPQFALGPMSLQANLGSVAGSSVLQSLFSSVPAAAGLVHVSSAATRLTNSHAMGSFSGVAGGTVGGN

- Tmax [1]: 3.5 h
- IC50 [2]: 23 nM
- Vd [3]: 10 L/kg
- clearance [4]: 84 mL/min/kg
- AUC(0-inf) [5]: 2.37 µM·h
- IC50 [6]: 85 nM
- IC50 [7]: 1.4 nM
- Ki [7]: 0.36 nM
- Drug uptake [8]: Active
- bioavailability [9]: 40%
- permeability [10]: Permeable
- half-life [11]: 102 min
- AUC(0-inf) [12]: 0.396 µM·h
- IC50 [13]: 384 nM
- Cmax [14]: 225 nM
SMILES: CNc1ccnc(Nc2ccc3sc(Cl)c(-c4cc(-c5c(C)ncn(C)c5=O)cnc4Cl)c3c2)n1

- IC50 [7]: 4100 nM
SMILES: Cc1cc2ccc(NC3=NC(=O)CN3)cc2n1-c1cccnc1Cl

- IC50 [7]: 1100 nM
SMILES: Cc1cc2ccc(Nc3nc(=O)cc[nH]3)cc2n1-c1cccnc1Cl

- IC50 [7]: 10 nM
SMILES: CNc1ccnc(Nc2ccc3cc(C)n(-c4cc(-c5c(C)ccn(C)c5=O)cnc4Cl)c3c2)n1

- IC50 [7]: 28000 nM
SMILES: Cc1cc2ccc(Nc3cccnn3)cc2n1-c1cccnc1Cl

- IC50 [7]: 280 nM
SMILES: CNc1ccnc(Nc2ccc3cc(C)n(-c4cccnc4Cl)c3c2)n1

- IC50 [7]: 4300 nM
SMILES: Cc1cc2ccc(Nc3nccc(N)n3)cc2n1-c1cccnc1Cl

- IC50 [7]: 150 nM
SMILES: CNc1ccnc(Nc2ccc3cc(C)n(-c4ccccc4Oc4ccccc4)c3c2)n1

- IC50 [7]: 14000 nM
SMILES: O=C(Cn1nnc(COc2ccccc2Cl)n1)NNC(=O)Nc1ccc(Cl)cc1

- IC50 [7]: 20 nM
- permeability [10]: Impermeable
SMILES: O=C(Cn1nnnc1-c1ccccc1Cl)NNC(=O)Nc1ccc2ccn(-c3ccccc3Cl)c2c1

- IC50 [7]: 4400 nM
SMILES: O=C(Cn1nnnc1COc1ccccc1Cl)NNC(=O)Nc1ccc(Cl)cc1

- IC50 [2]: 16 nM
- IC50 [6]: 128 nM
- IC50 [7]: 0.4 nM
- Ki [7]: 0.08 nM
- IC50 [13]: 340 nM
SMILES: CNc1ccnc(Nc2ccc3cc(C)n(-c4ccccc4Oc4cnc5c(c4)ncn5C)c3c2)n1

- IC50 [7]: 40000 nM
SMILES: CCNC(=O)Nc1ccc2ccn(-c3ccccc3Cl)c2c1
